From ChEMBL document CHEMBL2407062, “Synthesis and anticancer activities of 5,6,7-trimethoxy-N-phenyl(ethyl)-4-aminoquinazoline derivatives” (Eur J Med Chem, 2013)
Calls of active or inactive are those of the source. The rule behind the calls is not given here.

Tests used:
[1] = system: Bcap37; test: Growth inhibition of human Bcap37 cells at 1 uM after 72 hrs by MTT assay relative to control; format: functional; conditions: for inhibition of growth at 1 µM: Homo sapiens, Bcap37, 72 h, read-out: GI
Procedure, shortened: (§1)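 Cells in RPMI 1640 with 10% heat-inactivated FBS, 37 °C, 5% CO2. Seeded at 2 × 10³ cells per well. Compounds dissolved in DMSO, diluted in medium, tested at 1–100 μM for 72 h; 0.1% DMSO control. MTT read-out, absorbance at 595 nm. Mean ± SD of triplicate experiments. IC50 taken from the dose–response curve.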

[2] = system: Bcap37; test: Growth inhibition of human Bcap37 cells at 10 uM after 72 hrs by MTT assay relative to control; format: functional; conditions: for inhibition of growth at 10 µM: Homo sapiens, Bcap37, 72 h, read-out: GI; procedure, shortened: as §1
[3] = system: PC-3; test: Growth inhibition of human PC3 cells at 10 uM after 72 hrs by MTT assay relative to control; format: functional; conditions: for inhibition of growth at 10 µM: Homo sapiens, PC-3, 72 h, read-out: GI; procedure, shortened: as §1
[4] = system: PC-3; test: Growth inhibition of human PC3 cells at 1 uM after 72 hrs by MTT assay relative to control; format: functional; conditions: for inhibition of growth at 1 µM: Homo sapiens, PC-3, 72 h, read-out: GI; procedure, shortened: as §1
[5] = system: BGC-823; test: Growth inhibition of human BGC823 cells at 10 uM after 72 hrs by MTT assay relative to control; format: functional; conditions: BGC-823, 72 h, read-out: GI; procedure, shortened: as §1
[6] = system: BGC-823; test: Growth inhibition of human BGC823 cells at 1 uM after 72 hrs by MTT assay relative to control; format: functional; conditions: BGC-823, 72 h, read-out: GI; procedure, shortened: as §1
[7] = system: PC-3; test: Growth inhibition of human PC3 cells after 72 hrs by MTT assay; format: functional, cell-based; conditions: PC-3, 72 h; procedure, shortened: as §1
[8] = system: Bcap37; test: Growth inhibition of human Bcap37 cells after 72 hrs by MTT assay; format: functional, cell-based; conditions: Bcap37, 72 h; procedure, shortened: as §1
[9] = system: BGC-823; test: Growth inhibition of human BGC823 cells after 72 hrs by MTT assay; format: functional, cell-based; conditions: BGC-823, 72 h; procedure, shortened: as §1
[10] = biological target: T1, Mitogen-activated protein kinase; ERK1/ERK2 (Homo sapiens) (UniProt P27361+P28482); test: Inhibition of EGF-induced ERK1/2 phosphorylation in human PC3 cells at 10 uM incubated for 60 mins prior to EGF-treatment measured after 10 mins by Western blotting analysis; format: cell-based; conditions: PC-3
T1 sequence (P27361 whole entry, looked up): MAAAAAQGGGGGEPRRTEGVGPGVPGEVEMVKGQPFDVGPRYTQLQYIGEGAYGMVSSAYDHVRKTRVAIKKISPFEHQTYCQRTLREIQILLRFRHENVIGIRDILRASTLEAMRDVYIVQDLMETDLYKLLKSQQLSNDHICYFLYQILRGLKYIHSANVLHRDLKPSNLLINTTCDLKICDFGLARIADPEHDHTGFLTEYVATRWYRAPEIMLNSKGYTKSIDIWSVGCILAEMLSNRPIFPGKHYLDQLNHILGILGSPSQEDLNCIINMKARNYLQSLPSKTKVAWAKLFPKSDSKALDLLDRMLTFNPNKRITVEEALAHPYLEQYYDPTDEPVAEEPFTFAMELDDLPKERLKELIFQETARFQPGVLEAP
T1 sequence (P28482 whole entry, looked up): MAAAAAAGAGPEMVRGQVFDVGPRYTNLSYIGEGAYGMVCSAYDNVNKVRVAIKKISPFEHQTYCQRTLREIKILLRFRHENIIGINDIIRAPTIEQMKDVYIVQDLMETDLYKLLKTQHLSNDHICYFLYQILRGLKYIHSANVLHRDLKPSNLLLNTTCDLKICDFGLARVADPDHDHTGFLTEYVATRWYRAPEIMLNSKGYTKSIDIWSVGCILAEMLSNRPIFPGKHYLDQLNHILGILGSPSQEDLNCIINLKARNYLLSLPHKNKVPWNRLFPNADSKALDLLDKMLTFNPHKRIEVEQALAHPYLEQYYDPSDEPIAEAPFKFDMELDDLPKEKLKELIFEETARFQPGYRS
Procedure, shortened: (§2)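 PC3 cells grown 36–48 h in RPMI 1640 with 10% FBS at 37 °C, then serum-starved 24 h. Treated with compound for 60 min, then EGF 10 ng/mL for 10 min; quenched on ice. Cells washed with cold PBS and lysed in NP-40/SDS buffer with Na3VO4 and NaF. Run on 10% SDS-PAGE, PVDF blot probed for pERK1/2 with actin as loading control, ECL detection.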

[11] = biological target: T1, Mitogen-activated protein kinase; ERK1/ERK2 (Homo sapiens); test: Inhibition of EGF-induced ERK1/2 phosphorylation in human PC3 cells at 5.12 uM incubated for 60 mins prior to EGF-treatment measured after 10 mins by Western blotting analysis; format: cell-based; conditions: PC-3; procedure, shortened: as §2

Structure (SMILES)	inhibition of growth at 1 µM [1] [%]	inhibition of growth at 10 µM [2] [%]	inhibition of growth at 10 µM [3] [%]	inhibition of growth at 1 µM [4] [%]	inhibition of growth at 10 µM [5] [%]	inhibition of growth at 1 µM [6] [%]	further results
COc1cc2ncnc(Nc3cc(I)ccc3C(=O)O)c2c(OC)c1OC	19.4	20.7	22.6	14.1	51.9	42.2	–
COc1cc2ncnc(Nc3cccc(Cl)c3)c2c(OC)c1OC [listing 1 of 2 here]	–	–	–	–	–	–	growth inhibition (GI) [1]: 14.1%; growth inhibition (GI) [2]: 28.8%; growth inhibition (GI) [3]: 11.9%; growth inhibition (GI) [4]: -4.5%
COc1cc2ncnc(Nc3cccc(F)c3)c2c(OC)c1OC	–	–	21.5	–	–	–	growth inhibition (GI) [4]: 14.7%
COc1cc2ncnc(Nc3cccc(Br)c3)c2cc1OC	19.8	43.4	62.8	21.5	32.6	9.3	IC50 [7]: 8.3 µM; IC50 [8]: 15.7 µM; IC50 [9]: 14.4 µM
COc1cc(Nc2ncnc3cc(OC)c(OC)c(OC)c23)c(C(=O)O)cc1OC	40.9	53.7	40.4	12.5	34.3	13.2	–
COc1cc2ncnc(Nc3c(F)cc(F)cc3Br)c2c(OC)c1OC	4.3	2.2	43	8.1	68.4	38.5	–
COc1cc2ncnc(Nc3cccc([N+](=O)[O-])c3)c2c(OC)c1OC	31.6	50	26.4	14.5	16.3	9	–
COc1cc2ncnc(Nc3cccc(Cl)c3)c2c(OC)c1OC [listing 2 of 2 here]	–	–	–	–	–	–	inhibition [10]: Active
COc1cc2ncnc(Nc3c(C)cc(C)cc3Br)c2c(OC)c1OC	–	–	19.8	9.7	11.4	0.6	–
COc1cc2ncnc(Nc3ccc(O)cc3)c2c(OC)c1OC	-7.5	3.3	24.6	9.3	–	–	inhibition [10]: Active
COc1cc2ncnc(Nc3ccccc3[N+](=O)[O-])c2c(OC)c1OC	-8.3	15.4	25.5	11.3	–	–	–
COc1cc2ncnc(Nc3cc(C(F)(F)F)ccc3Br)c2c(OC)c1OC	–	–	25.3	-3.9	23.2	2.1	–
COc1cc2ncnc(Nc3ccc(C)cc3)c2c(OC)c1OC	7.3	11.1	45.6	23.8	19.3	1.2	inhibition [11]: Active; inhibition [10]: Active
COc1cc2ncnc(Nc3cccc(C(F)(F)F)c3F)c2c(OC)c1OC	11.3	69.3	42.7	9.2	41.9	3.9	–
